Sampled rows, rich in hits. Any-hit rate of the full collection: about 2.2%.
NR2E3 ag-1: NR2E3 (human) agonism; inhibition of corepressor binding, % at 4.78 µM; GST-NR2E3/biotin-RetCOR TR-FRET, 1536-well; AID 2300; hit rate 0.12% among 320,000;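 active means percent inhibition above the cutoff of mean plus 3 SD of all tested compounds, set per screening campaign, cut at about 20% in these data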;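 further: 0% = DMSO wells and 100% = biotin wells as full block of FRET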
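System: GST-tagged NR2E3 plus biotinylated RetCOR corepressor; Amount: 1.35 nM GST-tagged NR2E3 final; Dosing: single nominal compound dose of 4.8 µM; Schedule: 5 h incubation at 4 °C; Technique: TR-FRET with europium anti-GST and streptavidin-D2, 340 nm excitation; Controls: biotin wells as high control, 0.6% DMSO wells as low control.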
NR2F2 inh: blocks human COUP-TFII nuclear receptor; P24468; HEK293T NGFI-A luciferase reporter, luminescence; inhibition, % at 8.6 µM; hit rate 0.7% among 370,000; AID 686940;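 active means inhibition above a per-plate cutoff, mean inhibition of test wells between control levels plus 3 SD, cut at about 38% in these data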;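 further: cells cotransfected with COUP-TFII expression vector driving the NGFI-A reporter; 0% = median of COUP-TF2 test wells and 100% = reporter-only cells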
GalR3 antag: antagonists of human GalR3; inhibition, % at 3 µM; O60755; AID 651719; hit rate 0.44% among 360,000; HEK293 GalR3-CNG cAMP membrane potential fluorescence; galR3 body fused to GalR1 C-terminus;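 active means inhibition above the screen-wide average plus 3 SD, cut at about 13% in these data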;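 further: forskolin and galanin both at EC90 stimulate the cells; cAMP rise reported by CNG channel membrane potential dye signal; 0% = forskolin plus galanin with DMSO and 100% = forskolin alone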
Target sequence (O60755 1-299 limits assumed): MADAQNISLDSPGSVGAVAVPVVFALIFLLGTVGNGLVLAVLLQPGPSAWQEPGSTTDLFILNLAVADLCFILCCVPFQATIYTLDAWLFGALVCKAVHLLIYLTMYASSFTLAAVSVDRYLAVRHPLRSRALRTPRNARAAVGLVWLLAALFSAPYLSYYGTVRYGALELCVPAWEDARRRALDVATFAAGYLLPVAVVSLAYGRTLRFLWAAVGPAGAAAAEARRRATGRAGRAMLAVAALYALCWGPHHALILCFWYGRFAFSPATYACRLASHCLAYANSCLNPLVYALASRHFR
NR2E3 ag-2: human photoreceptor-specific nuclear receptor agonism; inhibition of corepressor binding, % at 3.98 µM; Q9Y5X4; CHO-S Gal4-NCOR/VP16-NR2E3 two-hybrid, luciferase; hit rate 0.35% among 360,000;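 active means inhibition above the mean of all tested compounds plus 3 SD, cut at about 70% in these data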;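 further: 0% = DMSO with NR2E3 transfected cells and 100% = cells lacking NR2E3 construct; higher means lower luciferase signal from less NR2E3 corepressor binding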
SMARCA2 activ: SMARCA2 function activation, primary screen. MG213 cells, MMTV-luciferase reporter, dexamethasone, overnight. activation, % at 9.1 µM. hit rate 1% among 370,000; in the data active means activation above about 7.8%;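 further: 0% = vehicle wells and 100% = reference activator wells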
Gal4-VP16 ctr: inhibits VP16 reporter, flagging COUP-TFII antagonist hits. shares compounds with NR2F2 inh. HEK293 Gal4-VP16 luciferase reporter, luminescence. inhibition, % at 8.5 µM. hit rate 25% among 2,500. AID 687007; in the data active means inhibition above about 13%
COUP-TFII conf: COUP-TFII (NR2F2) inhibition, confirmation assay; shares compounds with NR2F2 inh; HEK293 NGFI-A luciferase reporter, luminescence; inhibition, % at 8.5 µM; hit rate 45% among 2,500; AID 687008;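 active means mean inhibition over three repeats above a set limit taken from the earlier primary screen, cut at about 38% in these data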;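 further: 100% = cells given the luciferase reporter alone without the COUP-TF2 vector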
* = called active by the depositor; nt = no result shown.

SMILES	NR2E3 ag-1	NR2F2 inh	GalR3 antag	NR2E3 ag-2	SMARCA2 activ	Gal4-VP16 ctr	COUP-TFII conf
CCOc1ccc(CN(C)C(=O)CCc2ccc(S(=O)(=O)N3CCCCCC3)cc2)cc1	1	41*	-4	43	-3	1	19
COC(=O)[C@H]1C[C@@]2(N3CCCCC3)c3ccccc3N[C@H]2N1S(=O)(=O)c1ccc([N+](=O)[O-])cc1	nt	12	nt	nt	-3	nt	nt
COc1ccc(-n2c(C)c(C(C)=O)c3cc(O)ccc32)cc1	nt	44*	1	-44	-4	10	18
CCC(=O)N1CCc2cc(Br)c(S(=O)(=O)NCCCN(CC)Cc3ccccc3)cc21	nt	11	nt	nt	2	nt	nt
CCc1ccccc1NC(=O)CN(C)S(=O)(=O)c1ccc(-c2ccc(=O)[nH]n2)s1	0	-8	-4	-9	0	nt	nt
Cc1ccc2nc(-c3ccc(NC(=O)CSc4nnc(-c5cc(-c6ccc(F)cc6)n[nH]5)n4N)cc3)sc2c1	nt	-26	nt	nt	4	nt	nt
CN(C)c1cc[n+](CC(=O)c2ccc(-c3ccccc3)cc2)cc1	0	52*	-4	6	-4	12	48*
Cc1cnn(-c2ccccc2)c1NC(=O)COCc1ccccc1	nt	11	nt	nt	-1	nt	nt
CCCN1CCS(=O)(=O)N(Cc2cn(Cc3ccc(OC)cc3)nn2)C(C(=O)OC)C1 (stereo not drawn)	nt	-15	nt	nt	-1	nt	nt
CC(C(=O)NC1CCCCC1)N1C(=O)C2C3C=CC(C3)C2C1=O (stereo not drawn)	1	1	0	-3	1	nt	nt
O=C(c1ccc(Cl)c(S(=O)(=O)N2CCCCCC2)c1)N1CCN(c2ccccn2)CC1	-2	42*	-9	-10	-5	-1	25
COc1ccc(S[C@]2(C(=O)N3CCN(C(C)=O)CC3)CC(=O)N(C(=O)CCc3ccccc3)[C@@H]2c2ccc(OC)cc2)cc1	nt	12	nt	nt	-6	nt	nt
COC(=O)[C@@]12CCCCC=C1N(CCc1ccc(Cl)cc1)C(=O)[C@H]2CC(=O)NCc1cccc(C(F)(F)F)c1	nt	-8	nt	nt	-3	nt	nt
O=C(CCCc1ccccc1)Nc1ccccc1[N+](=O)[O-]	3	-21	-1	1	5	nt	nt
Cc1[nH]nc(C(F)(F)F)c1N=NN1CCOCC1	nt	49*	-4	23	-4	13	46*
COc1ccc(CN2C[C@]3(C=C(C)Cn4c(=O)n(-c5ccccc5)c(=O)n43)N=C2NC(=O)c2ccccc2)c(OC)c1	nt	-4	nt	nt	-4	nt	nt
C[C@@H]1[C@@H](c2ccccc2)c2cc3ccccc3nc2-c2nc3ccccc3cc2[C@@H]1C(=O)N1CCCC1	nt	-1	nt	nt	-1	nt	nt
Cc1ccc(NC(=O)c2cc(S(=O)(=O)NCCC3=CCCCC3)ccc2F)cc1	-2	61*	-7	10	-8	3	33
Cc1ncoc1C(=O)N1CCc2c([nH]c3ccccc23)C1c1ccccc1F (stereo not drawn)	5	-2	-6	-24	0	nt	nt
COc1cc(/C=C(/C(=O)O)c2ccc(-c3ccccc3)cc2)cc(OC)c1OC	5	-1	-9	-62	0	nt	nt
COc1ccc(C2CC(=O)c3c(C)nc(N4CCN(Cc5ccccc5)CC4)nc3C2)cc1OC (stereo not drawn)	-3	62*	-5	2	-4	8	39*
COc1ccc(-n2c(-c3ccccc3)nnc2-c2ccc(Cl)cc2)cc1	3	-1	-5	-4	-3	nt	nt
NS(=O)(=O)c1ccc(NC(=O)COc2ccc(C(=O)c3ccc(F)cc3)cc2)cc1	2	38*	0	0	-5	-1	8
CC1C/C(=C/c2ccco2)C(=O)/C(=C/c2ccco2)C1 (stereo not drawn)	0	nt	nt	nt	nt	nt	nt

Source: PubChem (The Scripps Research Institute Molecular Screening Center)
